The values that follow come from paper PMC6982540 (Nature chemical biology, 2019).

The test system of one assay is reduced PTP1B (PTP1B-R). Description: SPR. The class given is binding. The note with it: 14-3-3ζ 5000 nM (Fig. 2c), HBS-N pH 7.4, 25 °C. The method, boiled down:
(§1)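 His-PTP1B (1–321) kept in TCEP. For oxidized, phosphorylated form: H2O2 oxidation (250 μM, 10 min, RT), desalting into reductant-free kinase buffer, AKT phosphorylation 16 h at 30°C. Captured on Ni2+-activated NTA chip (2.7 μM injected); reference cell had no NiCl2. 14-3-3ζ in HBS-N pH 7.4 injected at 30 μl/min, 3 min dissociation, 2 M NaCl regeneration, 25 °C.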

Another assay relates to PTP1B-OX(P). Description: SPR. It counts as binding. The note with it: 14-3-3ζ 5000 nM (Fig. 2c), HBS-N pH 7.4, 25 °C. The method, boiled down: as §1
The test system of the next assay is reduced PTP1B. Description: in vitro pull-down of reduced PTP1B with 14-3-3ζ. It counts as binding. The note with it: 50 nM PTP1B-R, 5 μM 14-3-3ζ, pH 7.4, 2 hours at 4°C, immunoblot. The method, boiled down:
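Bacterial His-PTP1B (1–321) kept in 1 mM TCEP; GST-14-3-3ζ purified on glutathione agarose. Reduced PTP1B 50 nM with 14-3-3ζ 5 μM in HEPES binding buffer (BSA, Tween, pH 7.4), 2 h at 4°C. Glutathione agarose capture 1 h at 4°C, three washes, SDS-PAGE; immunoblot with anti-PTP1B and anti-GST.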
Background: Immunoblotting shows a protein as a band on a membrane.

For the next assay, the system named is 14-3-3ζ. Description: pTyr loop derived-peptide pulldown from HEK293T lysates, iTRAQ LC-MS/MS. The class given is binding, human.
In assay [1] the test system is PTP1B–14-3-3ζ association. The class given is cell-based.
For assay [2], the system named is PTP1B. Description: PTP1B catalytic activity. It counts as cell-based. To be noted: EGF 100 ng/ml, pNPP, N=3 independent experiments.
For assay [3], the system named is PTP1B. Description: cysteinyl-labeling assay. It counts as cell-based. The note with it: EGF 100 ng/ml, indicated times; three independent experiments.

In the case of “14-3-3ζ: bacterially expressed, purified GST-14-3-3-ζ protein”, in the assay on reduced PTP1B (PTP1B-R), the “SPR binding of 14-3-3ζ to active reduced PTP1B” value is “not to the active reduced form of the enzyme”. For the same compound, in the assay on PTP1B-OX(P), the “SPR binding of 14-3-3ζ to oxidized, phosphorylated PTP1B” value was “specifically binds to PTP1B in its oxidized and phosphorylated inactive state”. For the same compound, in the assay on reduced PTP1B, the “interaction of 14-3-3ζ with reduced PTP1B, in vitro pull-down” value is given as “no interaction occurred with reduced PTP1B”.
For the compound CKNRNRYRDVS [pTyr loop-derived-peptide], the “enrichment of 14-3-3ζ by peptide bait (iTRAQ)” value in the assay on 14-3-3ζ (HEK293T lysate, 90 minutes at 4 °C, vs cysteine control beads) is “one of the most abundant proteins, and the most abundant 14-3-3 isoform”. Moreover, in the assay with 14-3-3ζ (concluded from SPR compared with MS analysis), the “nature of interaction of unphosphorylated loop peptide with 14-3-3ζ” value is recorded as “occurs indirectly via a protein intermediate”.
On to `CC(=O)N[C@@H](CS)C(=O)O` [NAC, N-acetylcysteine, reference compound], for which the “PTP1B–14-3-3ζ association in cells, NAC” value in assay [1] (NAC 1 mM, 1 h, EGF stimulation, two independent experiments (Fig. 1d)) was “Redox-dependent association between PTP1B and 14-3-3ζ was confirmed”.
With “EGF: epidermal growth factor, 100 ng/ml, used to activate EGFR”, the “PTP1B activity after EGF 10 min” value in the assay on PTP1B [2] is “mostly recovered”. Besides, the “reversible oxidation (biotinylation) of PTP1B, EGF” value with PTP1B [3] is “PTP1B biotinylation was detected in a transient manner at 1 and 2 minutes”. In addition, the “PTP1B–14-3-3ζ association following EGF” value in assay [1] (EGF 100 ng/ml, 0-10 min, HEK293T, three independent experiments) is “transient association between PTP1B and 14-3-3ζ between 2 to 5 minutes”.
